Hits are enriched below; roughly 1.9% of the tested compounds scored in any of these assays.
MBD2 inh – blocks human MBD2 binding to methylated DNA. TR-FRET, MBD2 binding to methylated oligonucleotide. inhibition, % at 4.4 µM. actives 0.31% (n = 370,000); in the data active means inhibition above about 13%
DDE Tn7 FP inh – DD(E)-Tn7 binding inhibition, primary FP screen. FP displacement of FITC-Tn7 peptide from fibrin DD(E); 0% = median of compound wells per plate. AID 720508. actives 0.13% (n = 370,000). P02675. inhibition, % at 8.3 µM;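 active means inhibition above the mean of compounds falling within the control limits plus 3 SD of them, cut at about 14% in these data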
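Assay system: Human fibrin DD(E) protein | Medium: Tris buffer with calcium and detergent, pH 7.8 | Reagent: 0.1 µM fluorescent Tn7 | Compound dosing: Single point at 8.3 µM | Times: 10 min preincubation, 3 h with tracer, room temperature | Detection: Fluorescence polarization of the labelled Tn7 tracer | Controls: Aha-Tn7 high control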
UHRF1 MBD2 ctr – blocks human UHRF1 binding to methylated DNA; actives 0.75% (n = 370,000); inhibition, % at 4.4 µM; UHRF1 binding to methylated oligo, TR-FRET; Q96T88; AID 687016; in the data active means inhibition above about 21%;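 further: UHRF1 SRA domain binding a hemimethylated CpG hairpin DNA probe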
Tn6 DDE FP – inhibitors of Tn6 peptide binding to human fibrin DD(E). AID 720509. actives 0.21% (n = 370,000). Fibrin DD(E) TRITC-Tn6 fluorescence polarization displacement. P02675. inhibition, % at 8.3 µM;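 active means inhibition above a per-campaign cutoff: mean of compounds within control limits plus 3 SD, cut at about 15% in these data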
TDP2 inh – blocks human TDP2 phosphodiesterase activity. inhibition, % at 12.8 µM. actives 0.34% (n = 370,000). recombinant TDP2, T5PNP hydrolysis, p-nitrophenol absorbance 415 nm. O95551;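 active means inhibition above the mean of all tested compounds plus 3 SD, set per campaign, cut at about 25% in these data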
Target sequence (O95551 whole entry, looked up): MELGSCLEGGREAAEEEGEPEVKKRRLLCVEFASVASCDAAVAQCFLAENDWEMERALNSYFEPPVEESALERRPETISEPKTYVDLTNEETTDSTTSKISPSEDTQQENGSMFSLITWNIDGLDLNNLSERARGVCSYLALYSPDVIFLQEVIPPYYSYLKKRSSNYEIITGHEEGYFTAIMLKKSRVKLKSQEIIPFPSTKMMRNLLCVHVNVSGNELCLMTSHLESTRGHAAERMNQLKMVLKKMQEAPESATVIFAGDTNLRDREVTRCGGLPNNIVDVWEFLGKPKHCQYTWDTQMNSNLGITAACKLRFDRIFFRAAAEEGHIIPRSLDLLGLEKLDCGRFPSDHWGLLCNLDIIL
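test system = human TDP2 enzyme | input = TDP2 enzyme at 120 nM final | medium = 50 mM Tris-HCl pH 7.5 with Mg2+, KCl, DTT, BSA | also added = T5PNP substrate, 5 mM | times = 2 h at 37 °C | technique = epi absorbance | benchmarks = high control without enzyme, low control DMSO plus TDP2 | replication = each compound tested once, singlicate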
LEDGF integ inh – blocks HIV-1 LEDGF/p75-dependent DNA integration; TR-FRET IN-LEDGF/p75 DNA integration, Eu/Cy5; inhibition, % at 3.7 µM; actives 0.64% (n = 370,000);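 active means inhibition above the screen-wide mean plus 3 SD, cut at about 13% in these data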;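 further: signal is the Cy5 over europium emission ratio at 671 and 618 nm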
DDE Tn6 FP ctr – counter-screen hit for Tn6 peptide-fibrin DD(E) binding disruption. shares compounds with Tn6 DDE FP. TRITC-Tn6 fluorescence polarization displacement; 0% = median of compound wells, not DMSO. inhibition, % at 8.3 µM. actives 2% (n = 680). AID 720621;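 active means inhibition above the mean of test compounds lying between the control limits plus 3 SD of those, cut at about 14% in these data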
Tn6 DDE conf – DD(E)-Tn6 binding inhibition, FP confirmation; shares compounds with Tn6 DDE FP; FP displacement of TRITC-Tn6 peptide from DD(E); 0% = per-plate median of test wells; inhibition, % at 8.3 µM; actives 10% (n = 680); AID 720631;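 active means inhibition above the mean of compounds lying within the control limits plus 3 SD, cut at about 16% in these data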
Large screens that a line does not name were inactive (follow-up assays come after a bar, where shown).

CCCCC1CC(CSc2ncn[nH]2)OC1=O (centres undefined)	Tn6 DDE FP 72 | DDE Tn6 FP ctr inactive | Tn6 DDE conf inactive
CC(=O)C1=C(C)NC2(O)c3ccccc3C(=O)C12O (centres undefined)	none
Cc1cc(NC(=O)c2ccc(NS(=O)(=O)c3ccc(F)cc3)cc2)no1	Tn6 DDE FP 17 | DDE Tn6 FP ctr inactive | Tn6 DDE conf inactive
Cc1cc(=O)[nH]c(-n2[nH]c(C)cc2=O)n1	none
CCOc1ccc(OCC)c(S(=O)(=O)n2cnc(C)c2)c1	Tn6 DDE FP 16.3 | DDE Tn6 FP ctr inactive | Tn6 DDE conf inactive
CCCCC[C@@H](O)c1cc2ccccc2c(=O)o1	Tn6 DDE FP 16 | DDE Tn6 FP ctr inactive | Tn6 DDE conf inactive
CCN1C=C(Cc2ccc(F)cc2)C2=C(C1)C(c1ccc(F)cc1)C(C#N)=C(N)O2 (centres undefined)	Tn6 DDE FP 17.9 | DDE Tn6 FP ctr inactive | Tn6 DDE conf inactive
COc1ccc2cc(C(=O)Nc3ccc(S(N)(=O)=O)cc3)sc(=O)c2c1OC	Tn6 DDE FP 18 | DDE Tn6 FP ctr inactive | Tn6 DDE conf inactive
Cc1cc2cc(CNC(=O)c3cccc([N+](=O)[O-])c3)ccc2n1C	Tn6 DDE FP 53 | DDE Tn6 FP ctr inactive | Tn6 DDE conf inactive
O=C(CN1C(=O)CCSc2ccccc21)Nc1ccc(Cl)cc1	none
COC(=O)[C@]12C[C@H](CC(=O)NCc3ccc(OC)c(OC)c3)C(=O)N(CCc3ccc(OC)c(OC)c3)C1=C[C@H](COCc1ccccc1)O[C@@H]2C	Tn6 DDE FP 15 | DDE Tn6 FP ctr inactive | Tn6 DDE conf inactive
COc1ccc(C)cc1S(=O)(=O)N1CCN(c2ccccc2)CC1	Tn6 DDE FP 16 | DDE Tn6 FP ctr inactive | Tn6 DDE conf inactive
Cc1nn(-c2ccccc2)c2sc(C(=O)NCc3ccc(F)cc3)cc12	Tn6 DDE FP 32 | DDE Tn6 FP ctr inactive | Tn6 DDE conf inactive
CCN1CCN(c2sc(S(=O)(=O)CC)nc2S(=O)(=O)c2ccc(C)cc2)CC1	none
CCc1ccc(C=NN2CCN(Cc3ccc(C)cc3C)CC2)cc1	none
Cc1ccc(C(=O)n2cnc3ccccc32)cc1C	Tn6 DDE FP 15.9 | DDE Tn6 FP ctr inactive | Tn6 DDE conf inactive
COC(=O)[C@]12C=CCN1[C@H](c1ccccc1)c1c(c3ccccc3n1S(=O)(=O)c1ccc(C)cc1)C2	Tn6 DDE FP 18.8 | DDE Tn6 FP ctr inactive | Tn6 DDE conf inactive
CC1(C)N=C(N)N=C(N)N1c1cccc(C#N)c1	Tn6 DDE FP 15.6 | DDE Tn6 FP ctr inactive | Tn6 DDE conf inactive
Nc1[nH]c(C(=O)c2ccc(Br)cc2)c(-c2ccc(F)cc2)c1C(=O)NCCc1c[nH]c2ccccc12	none
O=C(NCc1ccco1)C(c1ccccc1)N(CC1CCCO1)C(=O)Cn1nnc2ccccc21 (centres undefined)	none
CCCCN(C(=O)c1ccc(Cl)c(S(=O)(=O)N2CCOCC2)c1)c1c(N)n(CCC)c(=O)[nH]c1=O	Tn6 DDE FP 17 | DDE Tn6 FP ctr inactive | Tn6 DDE conf inactive
Cc1ccc(C2NC(=O)c3c(sc4c3CCN(C)C4)N2)s1 (centres undefined)	Tn6 DDE FP 17.9 | DDE Tn6 FP ctr inactive | Tn6 DDE conf inactive
COc1ccc(OC)c(/C=N\Nc2nccs2)c1	none
Cc1cc(NC(=O)COc2ccccc2)n(-c2ccccc2)n1	none
CCOC(=O)CCCNC(=O)OC1CCC12CCC(c1ccccc1)CC2 (centres undefined)	none
CC(C)C[C@@H]1COc2cc(F)ccc2S(=O)(=O)N1C	none
COc1cc2sc3ccc(-c4ccc(CN5CCOCC5)cc4)cc3c(=O)c2cc1OC	Tn6 DDE FP 17.6 | DDE Tn6 FP ctr inactive | Tn6 DDE conf inactive
COC(=O)[C@]12C[C@H](CC(=O)N3CCSCC3)C(=O)N(Cc3ccc(Cl)cc3Cl)C1=C[C@H](C(C)C)O[C@@H]2C1CC1	none
CC(C)=CCC[C@](C)(O)C1CC[C@]2(C)C1[C@H](O)CC1[C@@]3(C)CC[C@H](O[C@@H]4O[C@H](CO)[C@@H](O)[C@H](O)[C@H]4O[C@@H]4O[C@H](CO)[C@@H](O)[C@H](O)[C@H]4O)C(C)(C)C3CC[C@]12C (some centres undefined)	none
COc1cc(-c2[nH]nc3c2C(c2ccoc2)C(C#N)=C(N)O3)cc(OC)c1OC (centres undefined)	none
COc1ccc(NC(=O)Cn2cnc3c(cnn3-c3ccc(C)c(C)c3)c2=O)c(OC)c1	Tn6 DDE FP 15.9 | DDE Tn6 FP ctr inactive | Tn6 DDE conf inactive
Cc1nn(C)c(C)c1N1C(=O)c2cccc3c(N)ccc(c23)C1=O	Tn6 DDE FP 19.4 | DDE Tn6 FP ctr inactive | Tn6 DDE conf inactive
COC(=O)[C@]12C[C@H](CC(=O)NCc3ccc(OC)c(OC)c3)C(=O)N(Cc3ccc4c(c3)OCO4)C1=C[C@H](COCc1ccccc1)O[C@@H]2C	none
CCOc1ccc(C(=O)Nc2cc(-c3nc4ccccc4[nH]3)ccc2Cl)cc1[N+](=O)[O-]	Tn6 DDE FP 25 | DDE Tn6 FP ctr inactive | Tn6 DDE conf inactive
Cc1cccc(NC(=O)C2CCN(S(=O)(=O)c3ccc(Cl)cc3)CC2)n1	Tn6 DDE FP 16.6 | DDE Tn6 FP ctr inactive | Tn6 DDE conf inactive
CCOc1ccc(-n2c(SCc3nc4ccccc4[nH]3)nnc2-c2cccc(Cl)c2)cc1	none
COC(=O)C1=C(C)N(C)C(=NCc2ccccc2)NC1c1ccccc1 (centres undefined)	none
COc1ccc(C2CC(=O)C(c3ccc(C(N)=O)cc3)=CN2Cc2ccccc2)cc1 (centres undefined)	none
O=S(=O)(c1ccccc1)N1CCN(Cc2cccc(Br)c2)CC1	none
COc1ccc(NC(=O)c2oc3ccccc3c2NC(=O)COc2ccccc2OC)c(OC)c1	Tn6 DDE FP 17.9 | DDE Tn6 FP ctr inactive | Tn6 DDE conf inactive
COc1ccc(N)cc1CN1CCN(c2ncc(Cc3ccccc3)cn2)CC1	none
COC(=O)C1CN(Cc2ccccc2)CCS(=O)(=O)N1Cc1ccccc1F (centres undefined)	none
COc1ccc(CNC(=O)CSc2nc3nc(C)cc(C)n3n2)cc1	none
Nc1ccc2ccc(N)cc2c1	none
Cc1cc(N2CCNC[C@@H]2C)ccc1N1C[C@@H](C)O[C@@H](C)C1	none

Source: PubChem (The Scripps Research Institute Molecular Screening Center)
